Data reported in ChEMBL document CHEMBL3286159, “Design, synthesis and molecular docking of amide and urea derivatives as Escherichia coli PDHc-E1 inhibitors” (Bioorg Med Chem, 2014).

Assay: Inhibition of purified Escherichia coli PDHc-E1 using sodium pyruvate as substrate assessed as reduction of 2,6-DichloroPhenolindophenol after 3 mins by spectrophotometry
Method in brief: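 E. coli PDHc-E1 expressed as MBP fusion from pMal-C2X in E. coli TB1 (IPTG 0.5 mM, 7 h, 25 °C) and purified by MBP affinity. Mix of 50 mM K3PO4 pH 7.2, 2.0 mM pyruvate, 0.8 mM 2,6-DCPIP, 7.1 µM enzyme and inhibitor preincubated 3 min at 37 °C. ThDP (0–200 µM) added to start. DCPIP reduction read at 600 nm. Initial rates fit to Hill equation for IC50.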

| IC50 | Structure (SMILES) |
| --- | --- |
| 9.45 µM | Cc1ncc(CNC(=O)COc2ccc(Cl)cc2Cl)c(N)n1 |
| 13 µM | Cc1ncc(CNC(=O)COc2ccc(Cl)cc2)c(N)n1 |
| 7.6 µM | Cc1ncc(CNC(=O)COc2ccc(F)cc2Cl)c(N)n1 |
| 60.8 µM | Cc1ncc(CNC(=O)COc2ccccc2Br)c(N)n1 |
| 21.9 µM | Cc1ncc(CNC(=O)COc2ccc(Cl)cc2C)c(N)n1 |
| 11.1 µM | Cc1ncc(CNC(=O)COc2ccc(Br)cc2)c(N)n1 |
| 16.6 µM | Cc1ncc(CNC(=O)COc2ccccc2Cl)c(N)n1 |
| 4.9 µM | Cc1ncc(CNC(=O)COc2ccc([N+](=O)[O-])cc2Cl)c(N)n1 |

Continued, compound first:

| Structure (SMILES) | IC50 |
| --- | --- |
| Cc1ncc(CNC(=O)COc2ccccc2)c(N)n1 | 45.4 µM |
| Cc1ncc(CNC(=O)NCOc2ccccc2)c(N)n1 | 12.9 µM |
| Cc1ccc(OCC(=O)NCc2cnc(C)nc2N)cc1 | 21.6 µM |
| Cc1ncc(CNC(=O)COc2ccc(F)cc2)c(N)n1 | 17.4 µM |
| COc1ccc(OCC(=O)NCc2cnc(C)nc2N)cc1 | 16.8 µM |
| Cc1ncc(CNC(=O)COc2ccc(C#N)cc2)c(N)n1 | 13.4 µM |
| COc1ccc(OCNC(=O)NCc2cnc(C)nc2N)cc1 | 6.3 µM |
| Cc1ncc(CNC(=O)COc2ccc([N+](=O)[O-])cc2)c(N)n1 | 3.58 µM |
| Cc1ncc(CNC(=O)NCOc2ccc(F)cc2)c(N)n1 | 10.3 µM |
| Cc1ccc(OCNC(=O)NCc2cnc(C)nc2N)cc1 | 9.23 µM |
| Cc1ncc(CNC(=O)NCOc2ccc(Cl)cc2)c(N)n1 | 3.67 µM |
